Measured values collected from several papers.
Lines come from different studies, so protocols differ.
Target: Serine/threonine-protein kinase 17A (STK17A, Homo sapiens, UniProt Q9UEE5)

Structure (SMILES)	read-out	mode	method	tested at	measurement	value
Cc1nn(CC(F)(F)F)cc1Nc1nccc(NCc2ccc(S(N)(=O)=O)cc2)n1	enzyme activity	inhibitor	radiometric	1 µM	remaining activity	103%
Nc1ncnc2occ(-c3ccc(NC(=O)Nc4cc(C(F)(F)F)ccc4F)cc3)c12	cell-free assay	–	–	20 µM	remaining signal	55%
O=C(O)[C@H]1[C@H](Cn2nnc3ccccc3c2=O)CC[C@@H]1C(=O)c1ccc(OCCC2CCOCC2)cc1	cell-free assay	–	competition with immobilised ligand	1 µM	remaining binding	97%
CC(C)c1ccc(NC(=O)c2cccs2)c(-c2nc3ccccc3[nH]c2=O)c1	enzyme activity	inhibitor	–	1 µM	activity vs control	91%
CNC(=O)c1cc(Oc2ccc(NC(=O)Nc3ccc(Cl)c(C(F)(F)F)c3)cc2)ccn1	cell-free assay	–	–	0.3 µM	inhibition	-8%
O=C(NCCCNc1nc(Nc2cccc(NC(=O)N3CCCC3)c2)ncc1I)c1cccs1	enzyme activity	inhibitor	radiometric	1 µM	remaining activity	2%
O=C1CCc2cc(Nc3cc(OC4CCOCC4)c([N+](=O)[O-])cc3Cl)ccc2N1	cell-free assay	–	competition with immobilised ligand	1 µM	remaining binding	95%
Cc1ccc(Nc2nccc(N(C)c3ccc4c(C)n(C)nc4c3)n2)cc1S(N)(=O)=O	cell-free assay	–	–	10 µM	inhibition	14%
COc1ccc2cc(OCC3(C(=O)O)CN(C(=O)c4ccc(F)cc4)C3)ccc2c1	cell-free assay	–	competition with immobilised ligand	1 µM	remaining binding	81%
CCN(CC)CCNC(=O)c1c(C)[nH]c(/C=C2\C(=O)Nc3ccc(F)cc32)c1C	cell-free assay	–	–	0.5 µM	remaining signal	26.7%
NS(=O)(=O)c1ccc(CNc2ccnc(Nc3cccc(NC(=O)N4CCCC4)c3)n2)cc1	enzyme activity	inhibitor	radiometric	1 µM	remaining activity	82%
O=C(N[C@H]1CCCCC/C=C\C2C[C@@]2(C(=O)O)NC(=O)[C@@H]2C[C@@H](Oc3ccncc3)CN2C1=O)OC1CCCC1 (some centres unmarked)	binding	–	competition with immobilised ligand	1 µM	remaining binding	100%
C=CC(=O)Nc1cc(Nc2nccc(Nc3cc(Cl)c(F)cc3C(C)(C)O)n2)c(OC)cc1N1CC[C@@H](N(C)C)C1	enzyme activity	inhibitor	–	1 µM	inhibition	1%
O=C1NC(=O)c2cc(Nc3ccc(F)cc3)c(Nc3ccc(F)cc3)cc21	cell-free assay	–	–	0.5 µM	remaining signal	104%
CCCS(=O)(=O)Nc1ccc(F)c(C(=O)c2c[nH]c3ncc(-c4ccc(Cl)cc4)cc23)c1F	enzyme activity	inhibitor	–	1 µM	inhibition	< 10%
O=C1Nc2ccc(Cl)cc2C1=Cc1cc(Cl)c(O)c(Cl)c1	cell-free assay	–	–	0.5 µM	remaining signal	78.9%
CCCOc1ccc([C@H]2[C@H](C(=O)O)[C@@H](c3ccc4c(c3)OCO4)CN2CC(=O)Nc2c(CC)cccc2CC)cc1	cell-free assay	–	competition with immobilised ligand	1 µM	remaining binding	92%
Cc1ccc(NC(=O)c2ccc(C)c(C(F)(F)F)c2)cc1C#Cc1nn(C2CCC(O)CC2)c2ncnc(N)c12 (centres unmarked)	cell-free assay	–	–	10 µM	remaining signal	140%
NS(=O)(=O)c1ccc(CNc2nc(Nc3cccc(NC(=O)N4CCCC4)c3)ncc2C2CC2)cc1	enzyme activity	inhibitor	radiometric	1 µM	remaining activity	79%
CN(C)C(=O)Cn1cc(-c2nc(C3(c4ccc(-c5cnc(N)nc5)cc4)CC3)no2)cn1	cell-free assay	–	competition with immobilised ligand	1 µM	remaining binding	100%
Cc1nn(CC(F)(F)F)cc1Nc1ncc(C2CC2)c(NCCCNC(=O)C2CCC2)n1	enzyme activity	inhibitor	radiometric	1 µM	remaining activity	25%
C#Cc1cccc(Nc2ncnc3cc(OCCOC)c(OCCOC)cc23)c1	cell-free assay	–	–	0.5 µM	remaining signal	99.7%
O=C(Nc1cccc(Nc2ncc(Br)c(NCCc3cnc[nH]3)n2)c1)N1CCCC1	enzyme activity	inhibitor	radiometric	1 µM	remaining activity	6%
Clc1ccc(Nc2nnc(Cc3ccncc3)c3ccccc23)cc1	cell-free assay	–	–	0.5 µM	remaining signal	99.4%
CS(=O)(=O)N1CCCC(NC(=O)[C@H](CCC2CCCCC2)NC(=O)c2ccc(CNc3ncnc4c3nnn4-c3ccccc3)cc2)C1 (some centres unmarked)	cell-free assay	–	competition with immobilised ligand	0.1 µM	remaining binding	100%
NS(=O)(=O)c1ccc(CNc2nc(Nc3cccc(CN4CCOCC4)c3)ncc2Br)cc1	enzyme activity	inhibitor	radiometric	1 µM	remaining activity	58%
